Source: ChEMBL document CHEMBL1134681, “Pseudoproline-containing analogues of morphiceptin and endomorphin-2: evidence for a cis Tyr-Pro amide bond in the bioactive conformation” (J Med Chem, 2001)

Key:
[1] = organism: Cavia porcellus; test: In vitro inhibition of electrically evoked contractions of GPI (Guinea pig ileum); type: functional
[2] = organism: Mus musculus; test: In vitro inhibition of electrically evoked contractions of MVD (Mouse vas deferens); type: functional
[3] = molecular target: Delta-type opioid receptor (Rattus norvegicus, UniProt P33533); test: Binding affinity towards delta receptor in rat brain using [3H]DSLET; type: tissue-based
[4] = molecular target: T1, Mu-type opioid receptor (Rattus norvegicus, UniProt P33535); test: (§1) Binding affinity towards mu receptor in rat brain using [3H]DAMGO; type: tissue-based
[5] = organism: Cavia porcellus; test: In vitro inhibition of electrically evoked contractions of GPI (Guinea pig ileum) relative to [Leu5]-enkephalin; type: functional
[6] = organism: Mus musculus; test: In vitro inhibition of electrically evoked contractions of MVD (Mouse vas deferens) relative to [Leu5]-enkephalin; type: functional
[7] = Ratio of inhibition of electrically evoked contractions of mouse vas deferens and inhibition of electrically evoked contractions of guinea pig ileum; IC50 ratio; type: functional
How it was run: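 Ratio of normalized IC50 values from electrically stimulated mouse vas deferens versus guinea pig ileum.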

[8] = molecular target: T1, Mu-type opioid receptor; test: as §1; type: tissue-based; remark: listed apart in the source
How it was run: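 Rat brain membranes; competitive displacement of [³H]DAMGO (0.72 nM; Kd 1.3 nM), incubated 2 h at 0 °C. IC50 taken from log dose–displacement curves, converted to Ki by Cheng–Prusoff.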

[9] = organism: Cavia porcellus; test: in vitro inhibition of electrically evoked contractions of GPI (Guinea pig ileum); type: functional
[10] = organism: Mus musculus; test: in vitro inhibition of electrically evoked contractions of MVD (Mouse vas deferens); type: functional
[11] = organism: Cavia porcellus; test: in vitro inhibition of electrically evoked contractions of GPI (Guinea pig ileum) relative to [Leu5]-enkephalin; type: functional
How it was run: (§2)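 Electrically stimulated isolated tissue (guinea pig ileum or mouse vas deferens), with inhibition of evoked contractions as read-out. […] IC50 values were taken from these curves and normalized to that standard by a published procedure.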

[12] = organism: Mus musculus; test: in vitro inhibition of electrically evoked contractions of MVD (Mouse vas deferens) relative to [Leu5]-enkephalin; type: functional; how it was run: as §2

Sequence of Delta-type opioid receptor (P33533 whole entry): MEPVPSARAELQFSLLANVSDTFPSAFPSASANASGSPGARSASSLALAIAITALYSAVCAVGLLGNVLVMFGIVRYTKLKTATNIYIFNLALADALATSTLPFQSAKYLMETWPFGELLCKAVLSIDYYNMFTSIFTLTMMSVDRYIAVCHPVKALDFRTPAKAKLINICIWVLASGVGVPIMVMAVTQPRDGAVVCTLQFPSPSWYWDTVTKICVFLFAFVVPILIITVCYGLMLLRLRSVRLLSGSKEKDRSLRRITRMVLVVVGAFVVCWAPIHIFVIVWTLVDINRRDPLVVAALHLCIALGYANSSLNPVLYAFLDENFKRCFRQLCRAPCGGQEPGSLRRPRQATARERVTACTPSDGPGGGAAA
T1 sequence (P33535 whole entry): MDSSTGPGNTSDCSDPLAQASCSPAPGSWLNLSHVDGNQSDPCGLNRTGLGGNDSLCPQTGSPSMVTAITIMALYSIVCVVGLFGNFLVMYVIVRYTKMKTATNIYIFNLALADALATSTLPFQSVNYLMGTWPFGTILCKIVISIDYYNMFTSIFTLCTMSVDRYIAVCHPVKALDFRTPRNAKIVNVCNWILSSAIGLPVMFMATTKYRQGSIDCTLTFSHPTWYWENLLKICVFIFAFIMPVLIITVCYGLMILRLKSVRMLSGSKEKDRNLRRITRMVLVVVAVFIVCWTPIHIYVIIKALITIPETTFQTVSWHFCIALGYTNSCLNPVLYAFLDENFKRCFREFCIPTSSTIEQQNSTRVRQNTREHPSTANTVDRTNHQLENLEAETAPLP

SMILES	IC50 [1] [nM]	IC50 [2] [nM]	Ki [3] [nM]	Ki [4] [nM]	Relative potency [5]	Relative potency [6]	further results
NC(=O)[C@@H]1CCCN1C(=O)[C@@H](Cc1ccccc1)NC(=O)[C@@H]1CSCN1C(=O)[C@@H](N)Cc1ccc(O)cc1 [listing 1 of 2 here]	74.5	190	2450	8.57	–	–	–
NC(=O)[C@@H]1CCCN1C(=O)[C@@H](Cc1ccccc1)NC(=O)[C@@H]1CSCN1C(=O)[C@@H](N)Cc1ccc(O)cc1 [listing 2 of 2 here]	–	–	–	–	3.3	0.06	Ratio [7]: 5.45
CC1(C)SC[C@@H](C(=O)N[C@H](Cc2ccccc2)C(=O)N2CCC[C@H]2C(N)=O)N1C(=O)[C@@H](N)Cc1ccc(O)cc1 [listing 1 of 2 here]	246	1420	> 10000	37.7	–	–	–
CC1(C)SC[C@@H](C(=O)N[C@H](Cc2ccccc2)C(=O)N2CCC[C@H]2C(N)=O)N1C(=O)[C@@H](N)Cc1ccc(O)cc1 [listing 2 of 2 here]	–	–	–	–	1	0.00803	–
NC(=O)[C@@H]1CCCN1C(=O)[C@@H](Cc1ccccc1)NC(=O)[C@@H]1COCN1C(=O)[C@@H](N)Cc1ccc(O)cc1 [listing 1 of 2 here]	470	1020	> 10000	58.9	–	–	–
NC(=O)[C@@H]1CCCN1C(=O)[C@@H](Cc1ccccc1)NC(=O)[C@@H]1COCN1C(=O)[C@@H](N)Cc1ccc(O)cc1 [listing 2 of 2 here]	–	–	–	–	0.523	0.0112	–
CC1(C)OC[C@@H](C(=O)N[C@H](Cc2ccccc2)C(=O)N2CCC[C@H]2C(N)=O)N1C(=O)[C@@H](N)Cc1ccc(O)cc1 [listing 1 of 2 here]	860	851	> 10000	96.5	–	–	–
CC1(C)OC[C@@H](C(=O)N[C@H](Cc2ccccc2)C(=O)N2CCC[C@H]2C(N)=O)N1C(=O)[C@@H](N)Cc1ccc(O)cc1 [listing 2 of 2 here]	–	–	–	–	0.286	0.0134	Ratio [7]: 2.17
NC(=O)[C@H](Cc1ccccc1)NC(=O)[C@H](Cc1ccccc1)NC(=O)[C@@H]1CSCN1C(=O)[C@@H](N)Cc1ccc(O)cc1 [listing 1 of 2 here]	22.2	138	1980	6.41	–	–	–
NC(=O)[C@H](Cc1ccccc1)NC(=O)[C@H](Cc1ccccc1)NC(=O)[C@@H]1CSCN1C(=O)[C@@H](N)Cc1ccc(O)cc1 [listing 2 of 2 here]	–	–	–	–	11.1	0.0826	Ratio [7]: 6.22
CC1(C)SC[C@@H](C(=O)N[C@@H](Cc2ccccc2)C(=O)N[C@@H](Cc2ccccc2)C(N)=O)N1C(=O)[C@@H](N)Cc1ccc(O)cc1 [listing 1 of 2 here]	502	–	> 10000	–	–	–	Ki [8]: 50.4 nM
CC1(C)SC[C@@H](C(=O)N[C@@H](Cc2ccccc2)C(=O)N[C@@H](Cc2ccccc2)C(N)=O)N1C(=O)[C@@H](N)Cc1ccc(O)cc1 [listing 2 of 2 here]	–	–	–	–	0.49	–	Inhibition [6]: 26%
CC1(C)OC[C@@H](C(=O)N[C@@H](Cc2ccccc2)C(=O)N[C@@H](Cc2ccccc2)C(N)=O)N1C(=O)[C@@H](N)Cc1ccc(O)cc1 [listing 1 of 2 here]	305	606	> 10000	46.9	–	–	–
CC1(C)OC[C@@H](C(=O)N[C@@H](Cc2ccccc2)C(=O)N[C@@H](Cc2ccccc2)C(N)=O)N1C(=O)[C@@H](N)Cc1ccc(O)cc1 [listing 2 of 2 here]	–	–	–	–	0.807	0.0188	Ratio [7]: 1.99
NC(=O)[C@H](Cc1ccccc1)NC(=O)[C@H](Cc1ccccc1)NC(=O)[C@@H]1COCN1C(=O)[C@@H](N)Cc1ccc(O)cc1 [listing 1 of 2 here]	41.7	151	> 4000	7.86	–	–	–
NC(=O)[C@H](Cc1ccccc1)NC(=O)[C@H](Cc1ccccc1)NC(=O)[C@@H]1COCN1C(=O)[C@@H](N)Cc1ccc(O)cc1 [listing 2 of 2 here]	–	–	–	–	5.9	0.0755	Ratio [7]: 3.62
NC(=O)[C@@H]1CCCN1C(=O)C(Cc1ccccc1)NC(=O)[C@H]1CCCN1C(=O)[C@@H](N)Cc1ccc(O)cc1 (stereo in doubt) [listing 1 of 2 here]	–	–	> 10000	–	–	–	IC50 [9]: 109 nM; IC50 [10]: 594 nM
NC(=O)[C@@H]1CCCN1C(=O)C(Cc1ccccc1)NC(=O)[C@H]1CCCN1C(=O)[C@@H](N)Cc1ccc(O)cc1 (stereo in doubt) [listing 2 of 2 here]	–	–	–	–	–	–	Relative potency [11]: 2.26; Relative potency [12]: 0.0192
NC(=O)[C@H](Cc1ccccc1)NC(=O)[C@H](Cc1ccccc1)NC(=O)[C@@H]1CCCN1C(=O)[C@@H](N)Cc1ccc(O)cc1 [ENDOMORPHIN 2]	–	–	–	–	–	–	IC50 [9]: 7.71 nM; IC50 [10]: 15.3 nM
CC(C)C[C@H](NC(=O)[C@H](Cc1ccccc1)NC(=O)CNC(=O)CNC(=O)[C@@H](N)Cc1ccc(O)cc1)C(N)=O [[LEU5]ENKEPHALIN]	–	–	–	–	–	–	IC50 [9]: 246 nM; IC50 [10]: 11.4 nM
